Laboratory results from ChEMBL document CHEMBL1145205, “Synthesis and biological evaluation of 1,2,4-triazinylphenylalkylthiazolecarboxylic acid esters as cytokine-inhibiting antedrugs with strong bronchodilating effects in an animal model of asthma” (J Med Chem, 2005).

Legend:
[1] = Percent conversion of compound in human liver fraction after 60 min of administration; format: ADME, tissue-based; settings: read-out: Conversion
Method in brief: (§1)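 Test compound at 10^-6 M incubated at 37 °C in phosphate buffered saline with human liver S9 (10 µg protein/ml) or human lung S9 (50 µg protein/ml); samples taken at 0, 15 and 60 min; parent compound quantified by LC-MS/MS using MRM transition of parent to daughter ion; percent converted after 60 min.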

[2] = Percent conversion of compound in human lung S9 fraction after 60 min of administration; format: ADME; settings: read-out: Conversion; method in brief: as §1
PBL [3] = assay: Percent inhibition of interleukin-5 production in human whole blood assay after 10e-7 M treatment; format: functional
PBL [4] = assay: Percent inhibition of interleukin-5 production in human whole blood assay after 10e-6 M treatment; format: functional

Q: Which metabolised at 1 h [1] does the source give for `CC(C)(c1nc(-c2ccccc2)c(C(=O)OCCc2ccccc2)s1)c1c(Cl)cc(-n2ncc(=O)[nH]c2=O)cc1Cl` here?
A: The metabolised at 1 h was 94%.

Q: And the metabolised at 1 h [2]?
A: The metabolised at 1 h was 24%.

Q: And the Inhibition (PBL [3])?
A: The Inhibition was 62%.

Q: And the Inhibition (PBL [4])?
A: The Inhibition was 88%.

Q: For `COC(=O)c1sc(C(C)(C)c2c(Cl)cc(-n3ncc(=O)[nH]c3=O)cc2Cl)nc1-c1ccccc1`, which metabolised at 1 h [1] is on record?
A: The metabolised at 1 h was 49%.

Q: What about the metabolised at 1 h [2] of the same compound?
A: The metabolised at 1 h was 47%.

Q: What about the Inhibition (PBL [3]) of the same compound?
A: Its Inhibition is 84%.

Q: What about the Inhibition (PBL [4]) of the same compound?
A: Its Inhibition is 93%.

Q: For `CC(C)=CCOC(=O)c1sc(C(C)(C)c2c(Cl)cc(-n3ncc(=O)[nH]c3=O)cc2Cl)nc1-c1ccccc1`, which metabolised at 1 h [1] is on record?
A: The metabolised at 1 h was 65%.

Q: What about the metabolised at 1 h [2] of the same compound?
A: The metabolised at 1 h was 6%.

Q: What about the Inhibition (PBL [3]) of the same compound?
A: Its Inhibition is 55%.

Q: And the Inhibition (PBL [4])?
A: Its Inhibition is 73%.

Q: With `CC(C)(C)OC(=O)c1sc(C(C)(C)c2c(Cl)cc(-n3ncc(=O)[nH]c3=O)cc2Cl)nc1-c1ccccc1` as the compound, how does the metabolised at 1 h [1] read?
A: The metabolised at 1 h was 7%.

Q: And the metabolised at 1 h [2]?
A: Its metabolised at 1 h is 0%.

Q: What about the Inhibition (PBL [3]) of the same compound?
A: The Inhibition was 79%.

Q: And the Inhibition (PBL [4])?
A: Its Inhibition is 89%.

Q: Which results are given for `CCCOC(=O)c1sc(C(C)(C)c2c(Cl)cc(-n3ncc(=O)[nH]c3=O)cc2Cl)nc1-c1ccccc1`?
A: metabolised at 1 h [1]: 68%; metabolised at 1 h [2]: 23%; Inhibition (PBL [3]): 69%; Inhibition (PBL [4]): 96%

Q: For `CC(C)(c1nc(-c2ccccc2)c(C(=O)OCCCO)s1)c1c(Cl)cc(-n2ncc(=O)[nH]c2=O)cc1Cl`, which metabolised at 1 h [1] is on record?
A: The metabolised at 1 h was 76%.

Q: What about the metabolised at 1 h [2] of the same compound?
A: Its metabolised at 1 h is 8%.

Q: And the Inhibition (PBL [3])?
A: Its Inhibition is 58%.

Q: And the Inhibition (PBL [4])?
A: The Inhibition was 83%.

Q: Which results are given for `CCCCCOC(=O)c1sc(C(C)(C)c2c(Cl)cc(-n3ncc(=O)[nH]c3=O)cc2Cl)nc1-c1ccccc1`?
A: metabolised at 1 h [1]: 72%; metabolised at 1 h [2]: 32%; Inhibition (PBL [3]): 54%; Inhibition (PBL [4]): 91%

Q: Which results are given for `CCCCOC(=O)c1sc(C(C)(C)c2c(Cl)cc(-n3ncc(=O)[nH]c3=O)cc2Cl)nc1-c1ccccc1`?
A: metabolised at 1 h [1]: 86%; metabolised at 1 h [2]: 18%; Inhibition (PBL [3]): 51%; Inhibition (PBL [4]): 88%

Q: With `CC(C)OC(=O)c1sc(C(C)(C)c2c(Cl)cc(-n3ncc(=O)[nH]c3=O)cc2Cl)nc1-c1ccccc1` as the compound, how does the metabolised at 1 h [1] read?
A: The metabolised at 1 h was 10%.

Q: And the metabolised at 1 h [2]?
A: Its metabolised at 1 h is 1%.

Q: And the Inhibition (PBL [3])?
A: The Inhibition was 85%.

Q: What about the Inhibition (PBL [4]) of the same compound?
A: The Inhibition was 94%.

Q: With `CC(C)(c1nc(-c2ccccc2)c(C(=O)OCCO)s1)c1c(Cl)cc(-n2ncc(=O)[nH]c2=O)cc1Cl` as the compound, how does the metabolised at 1 h [1] read?
A: Its metabolised at 1 h is 1%.

Q: And the metabolised at 1 h [2]?
A: Its metabolised at 1 h is 0%.

Q: And the Inhibition (PBL [3])?
A: Its Inhibition is 66%.

Q: What about the Inhibition (PBL [4]) of the same compound?
A: The Inhibition was 93%.

Q: Which results are given for `CC(C)COC(=O)c1sc(C(C)(C)c2c(Cl)cc(-n3ncc(=O)[nH]c3=O)cc2Cl)nc1-c1ccccc1`?
A: metabolised at 1 h [1]: 80%; metabolised at 1 h [2]: 27%; Inhibition (PBL [3]): 56%; Inhibition (PBL [4]): 90%

Q: With `CC(C)(c1nc(-c2ccccc2)c(C(=O)OCC(F)(F)F)s1)c1c(Cl)cc(-n2ncc(=O)[nH]c2=O)cc1Cl` as the compound, how does the metabolised at 1 h [1] read?
A: Its metabolised at 1 h is 38%.

Q: What about the metabolised at 1 h [2] of the same compound?
A: The metabolised at 1 h was 36%.

Q: And the Inhibition (PBL [3])?
A: Its Inhibition is 75%.

Q: And the Inhibition (PBL [4])?
A: The Inhibition was 92%.

Q: Which metabolised at 1 h [1] does the source give for `CC(C)(c1nc(-c2ccccc2)c(C(=O)OCCOc2ccccc2)s1)c1c(Cl)cc(-n2ncc(=O)[nH]c2=O)cc1Cl` here?
A: Its metabolised at 1 h is 73%.

Q: What about the metabolised at 1 h [2] of the same compound?
A: The metabolised at 1 h was 21%.

Q: And the Inhibition (PBL [3])?
A: Its Inhibition is 70%.

Q: And the Inhibition (PBL [4])?
A: The Inhibition was 83%.

Q: Which metabolised at 1 h [1] does the source give for `CCOC(=O)c1sc(C(C)(C)c2c(Cl)cc(-n3ncc(=O)[nH]c3=O)cc2Cl)nc1-c1ccccc1` here?
A: Its metabolised at 1 h is 29%.

Q: And the metabolised at 1 h [2]?
A: The metabolised at 1 h was 17%.

Q: What about the Inhibition (PBL [3]) of the same compound?
A: The Inhibition was 67%.

Q: And the Inhibition (PBL [4])?
A: The Inhibition was 94%.

Q: For `C=CCOC(=O)c1sc(C(C)(C)c2c(Cl)cc(-n3ncc(=O)[nH]c3=O)cc2Cl)nc1-c1ccccc1`, which metabolised at 1 h [1] is on record?
A: The metabolised at 1 h was 68%.

Q: And the metabolised at 1 h [2]?
A: The metabolised at 1 h was 23%.

Q: And the Inhibition (PBL [3])?
A: The Inhibition was 69%.

Q: And the Inhibition (PBL [4])?
A: The Inhibition was 96%.

Q: Which metabolised at 1 h [1] does the source give for `CC(C)(c1nc(-c2ccccc2)c(C(=O)OCC#N)s1)c1c(Cl)cc(-n2ncc(=O)[nH]c2=O)cc1Cl` here?
A: The metabolised at 1 h was 61%.

Q: And the metabolised at 1 h [2]?
A: The metabolised at 1 h was 34%.

Q: And the Inhibition (PBL [3])?
A: Its Inhibition is 74%.

Q: And the Inhibition (PBL [4])?
A: The Inhibition was 91%.

Q: What does the source list for `CC(=O)COC(=O)c1sc(C(C)(C)c2c(Cl)cc(-n3ncc(=O)[nH]c3=O)cc2Cl)nc1-c1ccccc1`?
A: metabolised at 1 h [1]: 64%; metabolised at 1 h [2]: 19%; Inhibition (PBL [3]): 57%; Inhibition (PBL [4]): 85%

Q: For `CC#CCOC(=O)c1sc(C(C)(C)c2c(Cl)cc(-n3ncc(=O)[nH]c3=O)cc2Cl)nc1-c1ccccc1`, which metabolised at 1 h [1] is on record?
A: The metabolised at 1 h was 1%.

Q: And the metabolised at 1 h [2]?
A: Its metabolised at 1 h is 3%.

Q: And the Inhibition (PBL [3])?
A: Its Inhibition is 96%.

Q: What about the Inhibition (PBL [4]) of the same compound?
A: The Inhibition was 100%.

Q: With `CC(C)(c1nc(-c2ccccc2)c(C(=O)OCC2CC2)s1)c1c(Cl)cc(-n2ncc(=O)[nH]c2=O)cc1Cl` as the compound, how does the metabolised at 1 h [1] read?
A: Its metabolised at 1 h is 87%.

Q: What about the metabolised at 1 h [2] of the same compound?
A: The metabolised at 1 h was 27%.

Q: And the Inhibition (PBL [3])?
A: Its Inhibition is 56%.

Q: What about the Inhibition (PBL [4]) of the same compound?
A: Its Inhibition is 92%.

Q: Which metabolised at 1 h [1] does the source give for `CC(C)(c1nc(-c2ccccc2)c(C(=O)O)s1)c1c(Cl)cc(-n2ncc(=O)[nH]c2=O)cc1Cl` here?
A: The metabolised at 1 h was 0%.

Q: And the metabolised at 1 h [2]?
A: Its metabolised at 1 h is 0%.

Q: What about the Inhibition (PBL [3]) of the same compound?
A: The Inhibition was 0%.

Q: And the Inhibition (PBL [4])?
A: Its Inhibition is 0%.

Q: With `C#CCOC(=O)c1sc(C(C)(C)c2c(Cl)cc(-n3ncc(=O)[nH]c3=O)cc2Cl)nc1-c1ccccc1` as the compound, how does the metabolised at 1 h [1] read?
A: The metabolised at 1 h was 55%.

Q: What about the metabolised at 1 h [2] of the same compound?
A: Its metabolised at 1 h is 20%.

Q: What about the Inhibition (PBL [3]) of the same compound?
A: The Inhibition was 87%.

Q: What about the Inhibition (PBL [4]) of the same compound?
A: The Inhibition was 90%.
